Experiments:
[1] = target: T1, Receptor-type tyrosine-protein phosphatase C (Homo sapiens, UniProt P08575); test: Inhibitory activity against Protein tyrosine phosphatase CD45.
T1 sequence (P08575 whole entry): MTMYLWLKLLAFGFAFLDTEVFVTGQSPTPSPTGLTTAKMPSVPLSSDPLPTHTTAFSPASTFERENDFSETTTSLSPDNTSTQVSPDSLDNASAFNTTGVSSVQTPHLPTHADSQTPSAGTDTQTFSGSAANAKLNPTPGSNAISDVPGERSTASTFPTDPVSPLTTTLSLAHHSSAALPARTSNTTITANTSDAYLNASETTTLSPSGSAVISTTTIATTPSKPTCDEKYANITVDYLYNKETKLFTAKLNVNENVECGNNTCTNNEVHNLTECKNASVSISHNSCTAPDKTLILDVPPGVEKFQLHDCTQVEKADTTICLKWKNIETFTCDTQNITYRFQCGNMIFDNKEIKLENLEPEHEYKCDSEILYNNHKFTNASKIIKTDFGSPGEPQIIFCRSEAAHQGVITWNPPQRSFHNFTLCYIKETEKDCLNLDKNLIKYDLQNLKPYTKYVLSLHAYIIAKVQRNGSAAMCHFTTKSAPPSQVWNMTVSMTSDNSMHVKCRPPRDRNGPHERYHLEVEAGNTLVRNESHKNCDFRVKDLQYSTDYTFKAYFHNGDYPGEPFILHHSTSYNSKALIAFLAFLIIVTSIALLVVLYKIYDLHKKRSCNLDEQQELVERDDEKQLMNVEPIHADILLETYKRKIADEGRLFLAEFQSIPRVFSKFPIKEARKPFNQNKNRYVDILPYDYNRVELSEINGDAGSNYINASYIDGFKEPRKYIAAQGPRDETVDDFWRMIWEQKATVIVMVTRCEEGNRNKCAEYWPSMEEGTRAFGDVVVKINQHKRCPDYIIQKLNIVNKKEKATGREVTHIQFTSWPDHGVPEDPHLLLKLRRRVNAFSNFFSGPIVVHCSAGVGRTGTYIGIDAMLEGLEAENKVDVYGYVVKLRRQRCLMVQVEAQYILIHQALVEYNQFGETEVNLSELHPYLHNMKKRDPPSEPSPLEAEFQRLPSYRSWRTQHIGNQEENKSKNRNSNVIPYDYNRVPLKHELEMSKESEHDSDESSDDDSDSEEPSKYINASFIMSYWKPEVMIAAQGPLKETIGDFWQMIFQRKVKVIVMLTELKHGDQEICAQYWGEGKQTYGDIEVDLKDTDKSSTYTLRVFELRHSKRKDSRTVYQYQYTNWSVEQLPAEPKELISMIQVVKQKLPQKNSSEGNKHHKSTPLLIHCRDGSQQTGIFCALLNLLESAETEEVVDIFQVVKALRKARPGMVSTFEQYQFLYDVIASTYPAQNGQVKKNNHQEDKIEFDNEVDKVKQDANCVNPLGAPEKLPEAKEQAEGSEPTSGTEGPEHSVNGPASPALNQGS
How it was run: (§1)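 Phosphatase activity was read with 3,6-fluorescein diphosphate (FDP) as substrate, at roughly the KM concentration for each enzyme. IC50 came from 10 inhibitor concentrations fitted to a four-parameter equation, with errors under 10%. Constructs: flag-PTP1B (1–320); flag-CD45 intracellular domain; GST-PTPβ, GST-SHP1 and GST-SHP2; human recombinant TCPTP from E. coli; flag-CDC25a from baculovirus-infected Sf9 cells.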

[2] = target: T2, Tyrosine-protein phosphatase non-receptor type 1 (Homo sapiens, UniProt P18031); test: Inhibitory activity against Protein tyrosine phosphatase 1B (PTP1B).
T2 sequence (P18031 whole entry): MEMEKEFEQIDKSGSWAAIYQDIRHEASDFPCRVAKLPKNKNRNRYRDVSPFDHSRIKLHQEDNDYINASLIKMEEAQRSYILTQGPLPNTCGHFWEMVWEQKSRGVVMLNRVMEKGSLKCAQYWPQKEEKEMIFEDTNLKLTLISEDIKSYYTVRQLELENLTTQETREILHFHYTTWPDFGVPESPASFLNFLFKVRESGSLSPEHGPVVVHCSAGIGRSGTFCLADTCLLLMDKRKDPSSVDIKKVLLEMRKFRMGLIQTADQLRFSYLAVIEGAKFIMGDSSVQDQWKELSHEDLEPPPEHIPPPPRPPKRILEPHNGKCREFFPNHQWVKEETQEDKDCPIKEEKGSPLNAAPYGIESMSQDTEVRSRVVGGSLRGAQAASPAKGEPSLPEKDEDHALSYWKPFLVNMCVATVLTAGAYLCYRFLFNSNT
How it was run: as §1, with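 “enzyme.” for “enzyme. IC50 came from 10 inhibitor concentrations fitted to a four-parameter equation, with errors under 10%.”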

[3] = target: T3, M-phase inducer phosphatase 1 (Homo sapiens, UniProt P30304); test: Inhibitory activity against Protein tyrosine phosphatase cell division cycle 25A; how it was run: as §1
T3 sequence (P30304 whole entry): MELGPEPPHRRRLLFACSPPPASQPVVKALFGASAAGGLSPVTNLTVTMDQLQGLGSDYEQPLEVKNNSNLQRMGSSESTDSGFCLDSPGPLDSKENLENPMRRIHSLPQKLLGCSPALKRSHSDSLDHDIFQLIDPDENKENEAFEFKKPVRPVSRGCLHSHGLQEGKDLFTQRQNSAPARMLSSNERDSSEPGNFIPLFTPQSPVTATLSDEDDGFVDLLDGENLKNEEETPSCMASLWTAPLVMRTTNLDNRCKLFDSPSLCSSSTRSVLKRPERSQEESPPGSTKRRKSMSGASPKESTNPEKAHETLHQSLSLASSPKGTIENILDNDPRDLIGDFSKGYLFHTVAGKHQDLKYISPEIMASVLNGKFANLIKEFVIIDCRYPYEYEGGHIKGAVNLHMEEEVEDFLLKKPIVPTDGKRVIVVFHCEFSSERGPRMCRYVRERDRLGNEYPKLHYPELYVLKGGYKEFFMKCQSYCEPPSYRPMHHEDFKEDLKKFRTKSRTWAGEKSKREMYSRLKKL

[4] = target: Tyrosine-protein phosphatase non-receptor type 6 (Homo sapiens, UniProt P29350); test: Inhibitory activity against Protein tyrosine phosphatase SHP-1.; how it was run: as §1
Sequence of Tyrosine-protein phosphatase non-receptor type 6 (P29350 whole entry): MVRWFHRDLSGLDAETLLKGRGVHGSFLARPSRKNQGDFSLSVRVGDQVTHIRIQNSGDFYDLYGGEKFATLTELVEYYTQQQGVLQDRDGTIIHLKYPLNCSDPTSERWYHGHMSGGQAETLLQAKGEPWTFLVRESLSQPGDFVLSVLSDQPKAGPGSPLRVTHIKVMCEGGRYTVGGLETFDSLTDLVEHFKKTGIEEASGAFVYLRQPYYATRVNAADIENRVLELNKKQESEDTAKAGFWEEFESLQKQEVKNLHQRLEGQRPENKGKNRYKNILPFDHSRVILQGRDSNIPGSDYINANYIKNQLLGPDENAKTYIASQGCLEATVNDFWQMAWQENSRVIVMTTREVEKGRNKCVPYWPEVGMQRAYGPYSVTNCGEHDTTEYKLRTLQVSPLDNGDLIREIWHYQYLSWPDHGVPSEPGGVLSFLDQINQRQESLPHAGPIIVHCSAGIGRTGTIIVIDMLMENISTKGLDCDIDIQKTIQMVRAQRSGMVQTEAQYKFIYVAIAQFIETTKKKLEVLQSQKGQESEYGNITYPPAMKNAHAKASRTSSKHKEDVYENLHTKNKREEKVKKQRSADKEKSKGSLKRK

[5] = target: Receptor-type tyrosine-protein phosphatase beta (Homo sapiens, UniProt P23467); test: Inhibitory activity against Protein tyrosine phosphatase PTPbeta.; how it was run: as §1
Sequence of Receptor-type tyrosine-protein phosphatase beta (P23467 whole entry): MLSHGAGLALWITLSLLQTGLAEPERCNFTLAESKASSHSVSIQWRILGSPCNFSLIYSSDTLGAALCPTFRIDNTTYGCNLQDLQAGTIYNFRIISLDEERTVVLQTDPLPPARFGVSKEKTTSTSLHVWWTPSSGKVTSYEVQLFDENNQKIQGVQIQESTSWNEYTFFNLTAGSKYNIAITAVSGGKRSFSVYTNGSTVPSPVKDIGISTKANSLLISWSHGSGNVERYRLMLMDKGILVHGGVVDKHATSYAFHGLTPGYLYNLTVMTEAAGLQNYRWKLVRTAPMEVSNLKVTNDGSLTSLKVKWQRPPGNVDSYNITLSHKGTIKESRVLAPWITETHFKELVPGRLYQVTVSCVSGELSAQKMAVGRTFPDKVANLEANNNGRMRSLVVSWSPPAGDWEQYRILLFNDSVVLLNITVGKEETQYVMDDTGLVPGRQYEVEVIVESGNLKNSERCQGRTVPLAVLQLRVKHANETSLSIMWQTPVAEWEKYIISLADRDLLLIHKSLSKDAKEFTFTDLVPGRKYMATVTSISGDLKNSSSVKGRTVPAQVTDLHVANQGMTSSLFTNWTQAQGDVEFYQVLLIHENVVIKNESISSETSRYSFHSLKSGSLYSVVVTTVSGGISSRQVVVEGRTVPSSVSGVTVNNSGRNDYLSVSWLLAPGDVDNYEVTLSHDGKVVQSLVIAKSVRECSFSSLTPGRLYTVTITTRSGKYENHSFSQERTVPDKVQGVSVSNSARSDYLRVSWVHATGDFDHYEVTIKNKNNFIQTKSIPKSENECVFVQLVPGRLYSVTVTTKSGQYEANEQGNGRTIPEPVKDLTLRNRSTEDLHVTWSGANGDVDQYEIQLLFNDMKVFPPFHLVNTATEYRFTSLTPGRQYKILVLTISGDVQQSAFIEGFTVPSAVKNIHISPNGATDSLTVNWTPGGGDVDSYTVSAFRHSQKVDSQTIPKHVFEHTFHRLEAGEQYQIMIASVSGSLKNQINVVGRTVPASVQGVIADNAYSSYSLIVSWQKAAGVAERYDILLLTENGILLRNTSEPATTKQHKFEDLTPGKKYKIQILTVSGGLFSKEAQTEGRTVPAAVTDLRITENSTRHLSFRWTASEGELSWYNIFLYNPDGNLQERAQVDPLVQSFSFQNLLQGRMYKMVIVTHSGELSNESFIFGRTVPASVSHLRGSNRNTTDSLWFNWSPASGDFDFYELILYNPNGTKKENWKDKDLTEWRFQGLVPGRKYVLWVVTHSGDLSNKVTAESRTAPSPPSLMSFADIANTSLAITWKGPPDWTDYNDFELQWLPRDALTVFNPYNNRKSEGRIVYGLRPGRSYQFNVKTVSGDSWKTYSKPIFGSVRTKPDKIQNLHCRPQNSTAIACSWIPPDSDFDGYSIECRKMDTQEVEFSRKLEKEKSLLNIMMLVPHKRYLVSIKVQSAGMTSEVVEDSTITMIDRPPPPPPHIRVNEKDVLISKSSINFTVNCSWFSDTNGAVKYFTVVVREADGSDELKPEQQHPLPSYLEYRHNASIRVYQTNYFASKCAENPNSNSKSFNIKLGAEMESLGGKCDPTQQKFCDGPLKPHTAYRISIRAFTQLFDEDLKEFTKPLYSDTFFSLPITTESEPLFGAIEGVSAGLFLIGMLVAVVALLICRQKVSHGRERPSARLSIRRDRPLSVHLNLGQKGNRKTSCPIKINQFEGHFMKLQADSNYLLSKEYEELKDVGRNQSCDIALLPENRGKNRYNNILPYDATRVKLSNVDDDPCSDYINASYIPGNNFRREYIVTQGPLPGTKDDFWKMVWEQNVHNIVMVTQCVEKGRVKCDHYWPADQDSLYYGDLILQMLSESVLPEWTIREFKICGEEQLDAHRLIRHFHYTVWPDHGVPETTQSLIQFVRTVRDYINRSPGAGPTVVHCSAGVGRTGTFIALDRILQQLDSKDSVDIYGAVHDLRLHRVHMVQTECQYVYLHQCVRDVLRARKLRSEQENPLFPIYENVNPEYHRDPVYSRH

[6] = target: T4, Tyrosine-protein phosphatase non-receptor type 2 (Homo sapiens, UniProt P17706); test: Inhibitory activity against Protein tyrosine phosphatase TCPTP.; how it was run: as §1
T4 sequence (P17706 whole entry): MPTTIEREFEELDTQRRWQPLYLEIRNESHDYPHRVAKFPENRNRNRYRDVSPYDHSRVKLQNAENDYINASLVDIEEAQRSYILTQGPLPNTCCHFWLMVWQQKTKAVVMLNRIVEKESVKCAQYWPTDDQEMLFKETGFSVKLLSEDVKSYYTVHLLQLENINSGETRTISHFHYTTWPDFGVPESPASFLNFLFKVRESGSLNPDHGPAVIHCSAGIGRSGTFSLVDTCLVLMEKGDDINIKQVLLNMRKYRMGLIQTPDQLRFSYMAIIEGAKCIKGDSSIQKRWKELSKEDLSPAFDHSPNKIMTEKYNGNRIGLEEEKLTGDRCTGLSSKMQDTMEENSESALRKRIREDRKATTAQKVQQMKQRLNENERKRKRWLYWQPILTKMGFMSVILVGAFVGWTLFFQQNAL

[7] = target: T5, Tyrosine-protein phosphatase non-receptor type 11 (Homo sapiens, UniProt Q06124); test: Inhibitory activity against Protein tyrosine phosphatase SHP-2.; how it was run: as §1
T5 sequence (Q06124 whole entry): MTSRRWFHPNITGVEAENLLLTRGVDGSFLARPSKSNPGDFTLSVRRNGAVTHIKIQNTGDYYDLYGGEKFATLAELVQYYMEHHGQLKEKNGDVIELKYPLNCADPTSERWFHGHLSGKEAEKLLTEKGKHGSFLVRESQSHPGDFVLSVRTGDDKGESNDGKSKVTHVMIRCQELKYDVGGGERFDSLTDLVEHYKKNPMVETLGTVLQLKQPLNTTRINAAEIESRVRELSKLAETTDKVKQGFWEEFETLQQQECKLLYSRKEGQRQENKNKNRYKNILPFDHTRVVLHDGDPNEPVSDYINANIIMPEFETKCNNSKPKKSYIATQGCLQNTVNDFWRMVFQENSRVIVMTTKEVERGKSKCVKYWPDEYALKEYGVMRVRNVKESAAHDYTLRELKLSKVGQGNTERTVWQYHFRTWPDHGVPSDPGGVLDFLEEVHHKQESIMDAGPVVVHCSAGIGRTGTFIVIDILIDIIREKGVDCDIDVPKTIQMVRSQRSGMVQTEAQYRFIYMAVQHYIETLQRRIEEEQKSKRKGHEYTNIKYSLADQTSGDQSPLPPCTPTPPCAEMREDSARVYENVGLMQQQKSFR

[8] = target: T2, Tyrosine-protein phosphatase non-receptor type 1; test: Binding affinity towards the site of PTP1B enzyme
[9] = target: T2, Tyrosine-protein phosphatase non-receptor type 1; test: Binding affinity towards the binding site in PTP1B enzyme
[10] = target: T6, Tyrosine-protein phosphatase non-receptor type 4 (Homo sapiens, UniProt P29074); test: Inhibitory activity against Protein tyrosine phosphatase PTPmeg-1.
T6 sequence (P29074 whole entry): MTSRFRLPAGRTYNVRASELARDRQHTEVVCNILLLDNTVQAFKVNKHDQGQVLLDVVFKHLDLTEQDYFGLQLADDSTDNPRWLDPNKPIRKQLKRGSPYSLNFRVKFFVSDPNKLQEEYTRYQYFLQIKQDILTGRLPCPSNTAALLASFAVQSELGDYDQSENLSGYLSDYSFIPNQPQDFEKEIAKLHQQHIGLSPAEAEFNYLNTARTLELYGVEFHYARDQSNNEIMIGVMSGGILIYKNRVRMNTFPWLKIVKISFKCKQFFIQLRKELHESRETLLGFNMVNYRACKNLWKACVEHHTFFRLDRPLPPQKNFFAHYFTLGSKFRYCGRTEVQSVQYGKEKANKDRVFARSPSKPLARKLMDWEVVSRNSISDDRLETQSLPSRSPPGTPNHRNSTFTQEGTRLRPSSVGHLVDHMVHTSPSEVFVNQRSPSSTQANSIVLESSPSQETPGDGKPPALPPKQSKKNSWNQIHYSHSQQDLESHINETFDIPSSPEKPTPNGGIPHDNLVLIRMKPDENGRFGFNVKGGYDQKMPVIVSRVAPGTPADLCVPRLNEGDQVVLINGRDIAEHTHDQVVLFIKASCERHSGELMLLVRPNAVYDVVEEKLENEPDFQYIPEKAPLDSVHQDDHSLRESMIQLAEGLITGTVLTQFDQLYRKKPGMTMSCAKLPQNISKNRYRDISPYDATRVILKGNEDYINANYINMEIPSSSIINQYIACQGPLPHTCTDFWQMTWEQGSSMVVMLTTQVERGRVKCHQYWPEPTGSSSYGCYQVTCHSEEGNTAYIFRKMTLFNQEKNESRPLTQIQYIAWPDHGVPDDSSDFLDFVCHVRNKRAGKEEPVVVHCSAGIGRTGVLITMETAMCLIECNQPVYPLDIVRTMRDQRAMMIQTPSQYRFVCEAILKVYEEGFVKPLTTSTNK

| SMILES | IC50 [1] [µM] | IC50 [2] [µM] | IC50 [3] [µM] | IC50 [4] [µM] | IC50 [5] [µM] | IC50 [6] [µM] | IC50 [7] [µM] | Ki [8] [µM] | Ki [9] [µM] | IC50 [10] [µM] |
| --- | --- | --- | --- | --- | --- | --- | --- | --- | --- | --- |
| O=P(O)(O)C(F)(F)c1ccc(COc2ccccc2OCc2ccc(C(F)(F)P(=O)(O)O)cc2)cc1 | 42 | 1.7 | 163 | 15 | 77 | 3.2 | 60 |  |  |  |
| O=C(CCc1ccc(C(F)(F)P(=O)(O)O)cc1)Nc1cc(NC(=O)CCc2ccc(C(F)(F)P(=O)(O)O)cc2)cc(C(=O)NCc2ccc(C(=O)O)cc2)c1 |  |  |  |  |  |  |  |  | 0.93 |  |
| O=P(O)(O)C(F)(F)c1ccc(COc2ccc(OCc3ccc(C(F)(F)P(=O)(O)O)cc3)cc2)cc1 | 14 | 4.2 | 30 | 6.3 | 15 | 4.6 | 16 |  |  | 146 |

Second part, the compound after the results:

| IC50 [1] [µM] | IC50 [2] [µM] | IC50 [3] [µM] | IC50 [4] [µM] | IC50 [5] [µM] | IC50 [6] [µM] | IC50 [7] [µM] | Ki [8] [µM] | Ki [9] [µM] | IC50 [10] [µM] | SMILES |
| --- | --- | --- | --- | --- | --- | --- | --- | --- | --- | --- |
| 236 | 3.9 |  | 61 | 300 | 6.1 | 152 |  |  |  | O=P(O)(O)C(F)(F)c1ccc(COCCOCc2ccc(C(F)(F)P(=O)(O)O)cc2)cc1 |
| 198 | 4.4 |  | 31 | 342 | 6.4 | 91 | 1.5 |  |  | O=P(O)(O)C(F)(F)c1ccc(CCCCc2ccc(C(F)(F)P(=O)(O)O)cc2)cc1 |
| 108 | 5.3 | 163 | 16 | 77 | 7.9 | 32 |  |  |  | O=P(O)(O)C(F)(F)c1ccc(COc2cccc(OCc3ccc(C(F)(F)P(=O)(O)O)cc3)c2)cc1 |
